Results of several laboratories.
Compare with care: the assays were run in different laboratories. In brackets after ≈: the same amount, converted by molar mass.

The viability of `O=C(NCc1cn(Cc2ccc(Br)cc2)nn1)Nc1ccccc1Br` is reported as 61.2% (Huh-7; cell growth or viability, CCK-8; 50 µM, 48 h).
For `CN1CCN(c2ccc(-c3ccc4c(Nc5ncccn5)cnnc4c3)cc2)CC1`, the EC50 was 2.6 µM (Trypanosoma cruzi; parasite growth; C2C12; intracellular, amastigote).
`COc1cc(C=O)ccc1OC1=C(Cl)C(=O)c2ccccc2C1=O` gave an MIC of 12 µg/mL (≈ 35 µM) (Alternaria alternata; microbial growth, broth dilution).
The IC50 of `O=C(Cn1ccnc1[N+](=O)[O-])NCc1ccccc1` is reported as 2.23 µM (Trypanosoma cruzi; parasite growth; Vero, TULAHUEN; 72 h, intracellular, amastigote).
`O=C(Nc1ccc(-c2cn(Cc3ccc(Cl)cc3)nn2)cc1)Nc1ccccc1Br` has a viability of 87.2% (Huh-7; cell growth or viability, CCK-8; 50 µM, 72 h).
`COc1ccc(Nc2cnnc3cc(-c4cnc(N5CCCN(C)CC5)nc4)ccc23)cc1Cl` gave an EC50 of 2 µM (Trypanosoma cruzi; parasite growth; C2C12; intracellular, amastigote).
`O=C(Nc1cccc(-c2cn(Cc3ccc(Cl)cc3)nn2)c1)Nc1ccccc1Br` gave a viability of 53.1% (Huh-7; cell growth or viability, CCK-8; 50 µM, 48 h).
For `CN1CCN(c2ncc(-c3ccc4c(Nc5ncccn5)cnnc4c3)cn2)CC1`, the EC50 was over 10 µM (Trypanosoma cruzi; parasite growth; C2C12; intracellular, amastigote).
`COc1ccc(NC(=O)NCc2cn(Cc3ccc(Cl)cc3)nn2)cc1` has a viability of 99% (Huh-7; cell growth or viability, CCK-8; 50 µM, 72 h).
`Cc1ccc(Nc2cnnc3ccc(-c4ccc(N5CCCN(C)CC5)cc4)cc23)cn1` gave an EC50 of 6.1 µM (Trypanosoma cruzi; parasite growth; C2C12; intracellular, amastigote).
`COc1ccc(NC(=O)Nc2cccc(-c3cn(Cc4ccc(Cl)cc4)nn3)c2)cc1` gave an IC50 of 15.5 µM (Huh-7; cell growth or viability, CCK-8; 72 h).
`O=C(Cn1ccnc1[N+](=O)[O-])NCc1ccccc1` gave an IC50 of 1.57 µg/mL (Trypanosoma cruzi; parasite growth; 72 h, epimastigote).
`COc1ccc(NC(=O)NCc2cn(Cc3ccc(Br)cc3)nn2)cc1` gave a viability of 87.2% (Huh-7; cell growth or viability, CCK-8; 50 µM, 48 h).
The viability of `O=C(Nc1ccc(Cl)cc1)Nc1cccc(-c2cn(Cc3cccc(Cl)c3)nn2)c1` is reported as 15% (Huh-7; cell growth or viability, CCK-8; 50 µM, 72 h).
With `COc1ccc(NC(=O)Nc2ccc(-c3cn(Cc4ccc(Br)cc4)nn3)cc2)cc1` the viability was 91.2% (Huh-7; cell growth or viability, CCK-8; 50 µM, 72 h).
`CN1CCN(c2ccc(-c3ccc4nncc(Nc5ncccn5)c4c3)cc2)CC1` has an EC50 of 7.9 µM (Trypanosoma cruzi; parasite growth; C2C12; intracellular, amastigote).
With `COc1ccc(NC(=O)Nc2ccc(-c3cn(Cc4cccc(Cl)c4)nn3)cc2)cc1` the viability was 82.5% (Huh-7; cell growth or viability, CCK-8; 50 µM, 72 h).
With `O=C(NCc1cn(Cc2cccc(Cl)c2)nn1)Nc1ccc(Cl)cc1` the viability was 82.2% (Huh-7; cell growth or viability, CCK-8; 50 µM, 72 h).
`CN1CCN(c2ccc(-c3ccc4c(Nc5cnccn5)cnnc4c3)cc2)CC1` gave an EC50 of over 10 µM (Trypanosoma cruzi; parasite growth; C2C12; intracellular, amastigote).
The viability of `O=C(Nc1ccc(Cl)cc1)Nc1ccc(-c2cn(Cc3ccc(Cl)cc3)nn2)cc1` is reported as 83.6% (Huh-7; cell growth or viability, CCK-8; 50 µM, 48 h).
With `COc1ccc(NC(=O)Nc2cccc(-c3cn(Cc4cccc(Cl)c4)nn3)c2)cc1` the viability was 10.8% (Huh-7; cell growth or viability, CCK-8; 50 µM, 72 h).
For `O=C(NCc1cn(Cc2ccc(Cl)cc2)nn1)Nc1ccc(Cl)cc1`, the viability was 65.7% (Huh-7; cell growth or viability, CCK-8; 50 µM, 48 h).
`Cc1ccc(Nc2cnnc3cc(-c4ccc(N5CCN(C)CC5)cc4)ccc23)cn1` has an EC50 of 1.3 µM (Trypanosoma cruzi; parasite growth; C2C12; intracellular, amastigote).
For `Cc1ccccc1Cn1cc(-c2cccc(NC(=O)Nc3ccc(F)cc3)c2)nn1`, the viability was 12.5% (Huh-7; cell growth or viability, CCK-8; 50 µM, 72 h).
